Assay results: publication PMC6146878 (Molecules : A Journal of Synthetic Chemistry and Natural …, 2003)

Test: Interaction with DPPH
Procedure, shortened: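 DPPH 0.1 mM in absolute ethanol mixed with an equal volume of test compound in ethanol (0.1 mM); ethanol-only control. Kept at room temperature; absorbance at 517 nm recorded after 20 and 60 min. At least triplicate.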

Compound	DPPH (0.1 mmol/L) 20min [%]
CC(Cc1ccc(O)c(O)c1)C(C)Cc1ccc(O)c(O)c1 (centres unmarked) [NDGA, nor-dihydroguaeretic acid]	94
CC(=O)Oc1ccccc1C(=O)O [ASA, Acetyl salicylic acid]	80.5
